Bioassay records: PubChem, several laboratories
Shown is part of a subset that was picked to be rich in hits.
ABCG2 block: blocks JC-1 efflux by human ABCG2 transporter | AID 1325 | actives 0.1% (n = 190,000) | IgMXP3 cells, flow cytometry | Q9UNQ0 | inhibition, % at 6.6 µM;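 active = inhibition above 80%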
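Test system: IgMXP3 (ABCG2) plus far-red-tagged CCRF-Adr (ABCB1) cells. Reagent: JC-1 dye as substrate. Timing: 10 min exposure at 25 °C with rotation, no wash. Measured by: flow cytometric JC-1 green MFI at 530 nm. Read-out: percent efflux inhibition, scaled nicardipine 100% to DMSO 0%. Control set: nicardipine and DMSO wells.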
Avidin bead fluor: compound fluoresces at 488/530 nm on avidin beads; compound fluorescence 488/530 nm, flow cytometry; active compounds read high; fluorescence (KMESF) at 10 µM; actives 0.38% (n = 220,000); AID 1775; in the data active = fluorescence above about 47
ABCB1 inh: inhibitors of human ABCB1 transporter, ABCG2 counter-screen; P08183; CCRF-Adr cells, JC-1 efflux, flow cytometry; inhibition, % at 6.6 µM; actives 0.067% (n = 190,000); AID 1326; in the data active = inhibition above about 40%;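 also: higher value means more JC-1 retained so stronger ABCB1 efflux block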
GSH bead fluor: GSH bead compound fluorescence profile; AID 1776; GSH beads flow cytometry, compound fluorescence 488/530 nm; active compounds read high; actives 0.25% (n = 190,000); fluorescence (KMESF) at 10 µM; in the data active = fluorescence above about 89;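 also: glutathione beads carrying GST-tagged Bcl family fusion proteins plus one bare bead set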
PKD1 inh: blocks activity of human protein kinase D1. PKD1 kinase fluorescence polarization assay. inhibition, % (test concentration not listed). actives 0.056% (n = 200,000). AID 797
Lmaj promast: Leishmania major promastigote growth inhibition | Leishmania major promastigotes, resazurin fluorescence viability | inhibition, % at 10 µM | actives 9% (n = 200,000) | AID 1063;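 also: promastigotes grown with compound for 44 hours at 28 °C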
Each line names hits and unclear results; the compound was inactive in the other large screens. Rule as the data show it, unless noted: active = inhibition above about 50%; inactive = the rest.

CCN(C(=O)C1CCN(S(=O)(=O)c2ccc3c(c2)oc(=O)n3C)CC1)c1cccc(C)c1	none
CCC(C)OC(=O)C1=C(C)O[C@]23OC(N)=C(C#N)[C@]12C(=O)c1ccccc13 (some centres not stated)	none
O=C(CN(c1ccc2c(c1)OCCO2)S(=O)(=O)c1ccccc1)NCc1ccc(Cl)cc1	Lmaj promast 98.4
C/C(=N\Nc1nc2ccccc2[nH]1)c1ccc2c(c1)OCCO2	Lmaj promast 99.9
CC(C)(C)NC(=O)COc1ccc(CNCc2ccccn2)cc1	none
COc1ccc(/C=C/c2c([N+](=O)[O-])c(=O)n(C)c(=O)n2C)cc1O	Lmaj promast 90
CCC(=O)Nc1cc(C(=O)O)ccc1S(=O)(=O)c1ccc(C)cc1	none
O=c1[nH][nH]c(C(F)(F)F)c1C=NCc1cccs1	none
CCC(C)(C)c1ccc(OCCCC[n+]2ccccc2)c(C(C)(C)CC)c1	Lmaj promast 100
Cc1cc[n+](C(C)C(=O)c2ccc(-c3ccccc3)cc2)cc1 (configuration not stated)	Lmaj promast 90
Cc1cccc(NC(=S)NN(Cc2ccccc2)c2ccccc2)c1C	Lmaj promast 56.2
Cc1oc2c(CN3CCOCC3)c(O)ccc2c(=O)c1-c1ccc(Cl)cc1	none (no result: ABCG2 block, ABCB1 inh, GSH bead fluor, PKD1 inh, Lmaj promast)
Cc1cc(C(=O)NNC(=S)NC(=O)/C=C/c2ccccc2Cl)n[nH]1	Lmaj promast 78
COC(=O)c1cccc(NC(=O)NC23CC4CC(CC(C4)C2)C3)c1	GSH bead fluor 243
CCCCCN(C(=O)NC(=O)Nc1ccc(C)cc1)S(=O)(=O)c1ccccc1	none
COC(=O)c1[nH]c2cccc(OC)c2c1NC(=O)CCN1CCN(c2cccc(Cl)c2)CC1	Lmaj promast 100.3
Cc1cc(C)c2nc(Nc3nc(-c4ccccc4)cc(=O)[nH]3)nc(C)c2c1	none (no result: ABCG2 block, ABCB1 inh, GSH bead fluor, PKD1 inh, Lmaj promast)
Cc1ccc(Cl)cc1N1CCN(C(=O)c2cn(C)c(=O)c3c2c2ccccc2n3C)CC1	Lmaj promast 55
CCCCN(C)C(=O)CCC(=O)Nc1ccc2nc(N3CCN(C)CC3)cc(C)c2c1	none
COCc1cc(C)n(CC(=O)Nc2cc(C)cc(C)c2)c(=O)c1C#N	none
O=C(c1cn(-c2ccccc2)nc1-c1ccc(F)cc1)N1CCCCC1	Lmaj promast 81.3
CN(C)CCNc1ccc(-c2nn(C)c(=O)c3ccccc23)cc1[N+](=O)[O-]	Lmaj promast 90
CCOc1ccc(-n2nnc3c(=O)n(CC(=O)N4CCCc5ccccc54)cnc32)cc1	Lmaj promast 54.8
Cc1cc2ccccn2c1C(=O)c1ccc([N+](=O)[O-])o1	Lmaj promast 99
O=C(CN(c1ccc(F)cc1)S(=O)(=O)c1ccc2c(c1)OCCO2)Nc1ccccc1	Lmaj promast 79.9
Cc1cc2nc(-c3ccc(SCC(=O)N4CCc5ccccc54)nc3)[nH]c2cc1C	Lmaj promast 86.5
COc1ccc(N2CCN(C3CC(=O)N(Cc4ccccc4)C3=O)CC2)cc1 (configuration not stated)	none
COc1cccc(/C=N/Nc2ncnc(Cl)c2N)c1O	Lmaj promast 100.3
O=C(NCCCN1CCCCCC1)c1ccc2c(Cl)c3c(nc2c1)CCCC3	Lmaj promast 73
O=C(CCn1cnc(-c2ccccc2)c1-c1ccccc1)N/N=C/c1ccc(O)cc1	none
COc1cc(OC)cc(C(=O)N(CCCN2C(=O)c3cccc4cccc(c34)C2=O)c2cccc(OC)c2)c1	none
COc1ccc(/C=N/Nc2nc(Nc3ccccc3)nc(N3CCCCC3)n2)cc1OC	Lmaj promast 98
CCc1ccc(NC(=O)c2cccnc2)cc1	none
CC(=O)NCC(=O)N(C)C(C(=O)Nc1ccc2c(c1)OCCO2)c1ccc(C)cc1 (configuration not stated)	none
COc1cccc(C(=O)Oc2cc3c4c(c2)C(C)=CC(C)(C)N4C(=O)C3=O)c1	none
Cc1ccc(S(=O)(=O)N2CCN(C(=O)CC3CCCC3)CC2)cc1	none
